Reference: ChEMBL document CHEMBL1157729, “Structure-activity relationship and mechanism of action studies of manzamine analogues for the control of neuroinflammation and cerebral infections” (J Med Chem, 2010)
pIC50: −log10 of the molar value. Values after ≈ are worked out from the molar mass of the structure shown.

Experiments:
[1] = Selectivity index, ratio of IC50 for african green monkey (Cercopithecus aethiops) Vero cells to IC50 for chloroquine-sensitive Plasmodium falciparum; format: toxicity, cell-based
Vero = assay: Cytotoxicity against african green monkey Vero cells after 48 hrs by neutral red assay; format: cell-based; settings: chlorocebus sabaeus
Outline: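 Vero cells seeded at 25,000/well and grown 24 h, then exposed to serially diluted samples for 48 h. Viable cells measured by neutral red assay, with doxorubicin as positive control. IC50 taken from dose-response curves.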

[2] = Antineuroinflammatory activity in LPS-stimulated rat neonatal microglia assessed as inhibition of PMA-induced TXB2 production preincubated 15 mins prior to PMA challenge measured after 70 mins; format: functional, cell-based
MDCK = assay: Apparent permeability across apical to basolateral side of MDCK cells expressing MDR; format: ADME, cell-based, Canis lupus familiaris; settings: dog
Outline: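 MDR-MDCK cells (passage 12-40) seeded at 75,000 cells/cm2 and grown 8 days on Transwell inserts to a monolayer. Bidirectional transport over 2 h in HBSS pH 7.4 with test substance at 50 μM and caffeine (5 μM) as standard. Donor and receiver samples quantified by LC-MS. Cumulative amount transported plotted against time to derive apparent permeability.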

Plasmodium berghei [3] = assay: Antiplasmodial activity against Plasmodium berghei NK65 infected in Swiss Webster mice (Mus musculus) assessed as survivability at 5 mg/kg, perorally administered 1 day after infection for 3 days measured after 28 days post infection; format: functional; settings: route oral
Plasmodium berghei [4] = assay: Antiplasmodial activity against Plasmodium berghei NK65 infected in Swiss Webster mice (Mus musculus) assessed as parasitaemia cure at 3.3 mg/kg, perorally administered 1 day after infection for 3 days measured after 28 days post infection; format: functional; settings: route oral
Outline: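 Male Swiss Webster mice (18-20 g), at least 5 per group, inoculated i.p. with 2×10^7 P. berghei NK-65 parasitized red cells from a donor mouse. Oral dosing (100 μl, in SSV or dilute HCl) from day one after infection, three-day modified Peters suppressive schedule. Giemsa-stained tail blood smears from day 5 through day 28. Inhibition is % parasitemia drop on day 5 versus untreated controls. Cure means no parasitemia through day 28.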

Plasmodium berghei [5] = assay: Antiplasmodial activity against Plasmodium berghei NK65 infected in Swiss Webster mice (Mus musculus) assessed as parasitaemia cure at 10 mg/kg, perorally administered 1 day after infection for 3 days measured after 28 days post infection; format: functional; settings: route oral
Outline: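 Male Swiss Webster mice (18-20 g), at least 5 per group, inoculated i.p. with 2×10^7 P. berghei NK-65-parasitized red cells from a donor mouse. Oral dosing (100 μl, in SSV or 0.01 M HCl dilutions) from day one post-infection on a 3-day schedule (modified Peters test). Giemsa-stained tail-blood smears read from day 5 to day 28. Cure means no parasitemia through day 28.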

Plasmodium berghei [6] = assay: Antiplasmodial activity against Plasmodium berghei NK65 infected in Swiss Webster mice (Mus musculus) assessed as average parasitaemia at 3.3 mg/kg, perorally administered 1 day after infection for 3 days measured after 21 days post infection; format: functional; settings: route oral
Outline: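 Male Swiss Webster mice (18-20 g, ≥5/group) inoculated i.p. with 2×10^7 P. berghei NK-65 parasitized RBC; oral dosing (100 μl, SSV or dilute HCl vehicle) once daily for 3 days from day 1; Giemsa-stained tail blood smears days 5–28; inhibition is % decrease versus untreated controls on day 5.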

Plasmodium berghei [7] = assay: Antiplasmodial activity against Plasmodium berghei NK65 infected in Swiss Webster mice (Mus musculus) assessed as average parasitaemia at 200 mg/kg, perorally administered 1 day after infection measured after 5 days post infection; format: functional; settings: Plasmodium berghei, NK65, route oral
Outline: (§1)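 Male Swiss Webster mice (18-20 g), at least 5 per group, were inoculated ip with 2×10^7 P. berghei NK-65-parasitized red cells from a donor mouse and given a single oral dose (100 μl). Stock was made in SSV or 0.1 M HCl and diluted in SSV or 0.01 M HCl. Parasitemia was read from Giemsa-stained tail blood smears from day 5 to day 28. Cure meant no parasitemia through day 28.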

Plasmodium berghei [8] = assay: Antiplasmodial activity against Plasmodium berghei NK65 infected in Swiss Webster mice (Mus musculus) assessed as average parasitaemia at 50 mg/kg, perorally administered 1 day after infection measured after 7 days post infection; format: functional; settings: route oral
Outline: (§2)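 Male Swiss Webster mice (18-20 g, ≥5/group) inoculated i.p. with 2×10^7 P. berghei NK-65 parasitized RBC, given a single oral dose (100 μl, SSV or dilute HCl vehicle); parasitemia by Giemsa-stained tail blood smears days 5–28; activity as % decrease versus untreated controls on day 5.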

Plasmodium berghei [9] = assay: Antiplasmodial activity against Plasmodium berghei NK65 infected in Swiss Webster mice (Mus musculus) assessed as average parasitaemia at 100 mg/kg, perorally administered 1 day after infection measured after 7 days post infection; format: functional; settings: route oral
Plasmodium berghei [10] = assay: Antiplasmodial activity against Plasmodium berghei NK65 infected in Swiss Webster mice (Mus musculus) assessed as average parasitaemia at 50 mg/kg, perorally administered 1 day after infection measured after 10 days post infection; format: functional; settings: route oral
Plasmodium berghei [11] = assay: Antiplasmodial activity against Plasmodium berghei NK65 infected in Swiss Webster mice (Mus musculus) assessed as average parasitaemia at 100 mg/kg, perorally administered 1 day after infection measured after 10 days post infection; format: functional; settings: route oral
Plasmodium berghei [12] = assay: Antiplasmodial activity against Plasmodium berghei NK65 infected in Swiss Webster mice (Mus musculus) assessed as average parasitaemia at 200 mg/kg, perorally administered 1 day after infection measured after 14 days post infection; format: functional; settings: Plasmodium berghei, NK65, route oral; outline: as §1
Plasmodium berghei [13] = assay: Antiplasmodial activity against Plasmodium berghei NK65 infected in Swiss Webster mice (Mus musculus) assessed as average parasitaemia at 100 mg/kg, perorally administered 1 day after infection measured after 21 days post infection; format: functional; settings: route oral; outline: as §2
Plasmodium berghei [14] = assay: Antiplasmodial activity against Plasmodium berghei NK65 infected in Swiss Webster mice (Mus musculus) assessed as parasitaemia cure at 100 mg/kg, perorally administered 1 day after infection measured after 28 days post infection; format: functional; settings: route oral
Outline: (§3)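 P. berghei NK-65 infection in male Swiss Webster mice (18-20 g; 2×10^7 parasitized erythrocytes i.p.; ≥5 per group). A single oral dose of 100 μl, diluted in SSV or 0.01 M HCl, then observation for toxicity signs and body weight. Parasitemia read from Giemsa-stained tail smears from day 5 through day 28. Mice free of parasitemia through day 28 counted as cured.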

Mus musculus [15] = species: Mus musculus; assay: Toxicity in Plasmodium berghei NK65 infected Swiss Webster mice (Mus musculus) assessed as weight loss after 5 days post infection; format: organism-based; settings: in vivo, 120 h
Mus musculus [16] = assay: Toxicity in Plasmodium berghei NK65 infected Swiss Webster mice (Mus musculus) assessed as weight loss at 200 mg/kg, perorally; format: organism-based; design: dose 200 mg/kg, route oral; settings: in vivo, po; outline: as §3
HeLa [17] = assay: Cell cycle arrest in human HeLa cells assessed as increase in G0/G1 phase accumulation at 5 uM after 24 hrs by FACS analysis; format: functional
HeLa [18] = assay: Cell cycle arrest in human HeLa cells assessed as increase in G0/G1 phase accumulation at 20 uM after 24 hrs by FACS analysis; format: functional
Mus musculus [19] = assay: Toxicity in Plasmodium berghei NK65 infected Swiss Webster mice (Mus musculus) at 3 mg/kg, intraperitoneally administered as 10 doses measured after 3 days of inoculation; format: organism-based; design: dose 3 mg/kg, route intraperitoneal; settings: in vivo, ip, 72 h
Outline: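 Male Swiss Webster mice (18-20 g), 5 per group, were inoculated i.p. with 2×10^7 P. berghei NK-65 parasitized red cells. Compound was given i.p. at 10×3 mg/kg, with a vehicle-control group. Day of death, mean survival time and cure were recorded. Parasitemia was read on Giemsa-stained tail-blood smears (days 5, 7), with suppression relative to the control mean. Cure meant no parasitemia through day 28.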

In the case of O[C@]12C=C(c3nccc4c3[nH]c3ccccc34)[C@@H]3CCN(CCCC/C=C\CC1)C[C@@]31C[C@@H]3/C=C\CCCCN3[C@H]12 [MANZAMINE A], the “Ratio IC50” value [1] was 44, the IC50 (Vero) was 0.2 µg/mL (≈ 0.364 µM) and the pIC50 [2] was > 7.00. It also gave a Papp (MDCK) of 0.87 ×10⁻⁶ cm/s, an inhibition in vivo at 5 mg/kg (Plasmodium berghei [3]) of 100% and an inhibition in vivo at 3.3 mg/kg (Plasmodium berghei [4]) of 25%. For the same compound, the inhibition in vivo at 10 mg/kg (Plasmodium berghei [5]) was 75%, the inhibition in vivo at 3.3 mg/kg (Plasmodium berghei [6]) was 21.6% and the inhibition in vivo at 200 mg/kg (Plasmodium berghei [7]) was 0%. The inhibition in vivo at 50 mg/kg (Plasmodium berghei [8]) was 0%, the inhibition in vivo at 100 mg/kg (Plasmodium berghei [9]) was 0% and the inhibition in vivo at 50 mg/kg (Plasmodium berghei [10]) was 0%. It also gave an inhibition in vivo at 100 mg/kg (Plasmodium berghei [11]) of 0%, an inhibition in vivo at 200 mg/kg (Plasmodium berghei [12]) of 0% and an inhibition in vivo at 100 mg/kg (Plasmodium berghei [13]) of 0%. For the same compound, the inhibition in vivo at 100 mg/kg (Plasmodium berghei [14]) was 100%, the Activity (Mus musculus [15]) was “Non-toxic” and the Activity (Mus musculus [16]) was “Toxic”. The Activity (HeLa [17]) was 56.3%, the Activity (HeLa [18]) was 67.2% and the Activity (Mus musculus [19]) was “Non-toxic”.
